A short description of experiment [1]: inhibitors of TNFa-induced NFkB p65 translocation, primary screen, imaging, HUVEC, MLSMR starter and 10KST1 sets (AID 438;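 active = inhibition above 20% together with a positive visual image hit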;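 also: compound added about 3h40 before a 20 min TNFalpha stimulation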;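 as to inhibition: signal is the nuclear over cytoplasmic p65 intensity ratio per well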). Particulars: HUVEC TNFa-induced p65 nuclear translocation; cell count: measured here: nuclei count (cytotoxicity indicator), at 2.08 µM; inhibition: at 2 µM, stronger effect = higher value, 0% TNFa-plus-vehicle, 100% no-TNFa wells.
A short description of experiment [2]: inhibitors of mutant huntingtin aggregation, primary screen, imaging, exon1htt(103Q)mCFP cells, high-content imaging (AID 483;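 active = visual image review flags a hit and inhibition of aggregation exceeds 20%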;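 also: compound exposure lasted 3 days before fixation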;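 as to nuclei count: percent of the per-plate median nuclei count of sample wells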). Particulars: exon1htt(103Q)mCFP cell line, aggregate imaging, at 2 µM; inhibition of aggregation: stronger effect = higher value; nuclei count: measured here: cell count, toxicity.
The nature of experiment [3]: inhibitors of E-selectin induction by TNFa, primary screen, imaging, HUVEC, immunofluorescence, MLSMR starter and 10KST1 sets (AID 487;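 active = visually confirmed hit in the image check and inhibition above 20%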;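 as to inhibition: signal is fraction of cell area covered by stained E-selectin grains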;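 as to nuclei count: 100% = median nuclei count of all wells on the same plate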). As to conditions: HUVEC TNFalpha-induced E-selectin immunofluorescence imaging, at 2 µM; inhibition: stronger effect = higher value; nuclei count: measured here: cell number, toxicity.
The target in experiment [4] is Voltage-gated potassium channel subunit beta-2 (Rattus norvegicus) (UniProt P62483). Kind of experiment: KvBeta enzyme negative modulators, primary screen, biochemical, NADPH fluorescence (AID 622;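 active = fluorescence slope higher than the sample average by over 3 SD, cut at about -0.22 in these data, passing the limit was not always enough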;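 also: slope of raw intensity against log time taken from 70 to 1610 s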). As to conditions: recombinant KvBeta, 4-cyanobenzaldehyde reduction, at 10 µM, stronger effect = higher value.
Experiment [5] shares this target. The experiment in a line: KvBeta positive modulators, primary screen, biochemical, NADPH fluorescence (AID 623;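 active = NADPH fluorescence slope more negative than the mean of all samples by about 3 SD, 99.7% confidence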;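 also: fluorescence intensity change per second fitted from 20 to 320 s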). Particulars: Recombinant KvBeta, NADPH fluorescence decrease slope, 10 min; at 10 µM; stronger effect = lower value.
The target in experiment [6] is Muscarinic acetylcholine receptor M4 (Homo sapiens) (UniProt P08173). The experiment in a line: compounds altering M4/GIRK thallium flux, either direction, primary screen, M4 allosteric agonist project, cell-based, HEK293 M4/GIRK, BTC-AM (AID 625).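 Also: thallium influx through GIRK channels coupled to M4 in HEK293 cells with BTC-AM dye.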 Particulars: at 10 µM, actives lie on both sides. In a few lines:
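assay system = HEK293 cells with M4 receptor and GIRK channels | medium = pH 7.3 thallium assay buffer | doses = 10 µM final, single point | timing = cells overnight at 37 °C, BTC-AM loading 1 h, reads 2 min total | signal = BTC-AM fluorescence, 1 Hz kinetic reads | read-out = post-addition slope, 15–24 s, of baseline-normalized fluorescence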

Experiment [7] in a line: inhibitors of Sendai virus-induced IRF3 signaling, primary screen, TLR/RLR signaling modifier project, cell-based, Sendai virus stimulus, luciferase, 10K MLSCN set (AID 602276;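 active = inhibition at or above 50% at 10 µM; inactive = inhibition below 50%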;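 also: firefly luciferase from ISG56 promoter only with Renilla not read in this screen; 0% = Sendai virus plus DMSO and 100% = medium plus DMSO without virus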). Particulars: HEK293 RL24 IRF3 luciferase reporter, at 10 µM, stronger effect = higher value. Background: Reporter assays use an easily measured gene product as a stand-in for the process of interest.
The nature of experiment [8]: inhibitors of poly I:C-induced TLR3 signaling, primary screen, cell-based, poly I:C stimulus, luciferase, 10K MLSCN set (AID 602277;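 active = inhibition of the reporter signal at or above 50%; inactive = inhibition below 50%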). Particulars: HEK293-TLR3 RL24 IRF3 luciferase reporter, at 10 µM, stronger effect = higher value.

The structures appear in SMILES notation. Calls of active or inactive are those of the source.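 The calls were made as follows, unless noted: active = fluorescence slope after compound addition differing from the mean of all tested samples at 99.7% confidence, mostly higher but some lower; inactive = the rest.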

Sequence of Muscarinic acetylcholine receptor M4 (Homo sapiens) (P08173 whole entry, looked up): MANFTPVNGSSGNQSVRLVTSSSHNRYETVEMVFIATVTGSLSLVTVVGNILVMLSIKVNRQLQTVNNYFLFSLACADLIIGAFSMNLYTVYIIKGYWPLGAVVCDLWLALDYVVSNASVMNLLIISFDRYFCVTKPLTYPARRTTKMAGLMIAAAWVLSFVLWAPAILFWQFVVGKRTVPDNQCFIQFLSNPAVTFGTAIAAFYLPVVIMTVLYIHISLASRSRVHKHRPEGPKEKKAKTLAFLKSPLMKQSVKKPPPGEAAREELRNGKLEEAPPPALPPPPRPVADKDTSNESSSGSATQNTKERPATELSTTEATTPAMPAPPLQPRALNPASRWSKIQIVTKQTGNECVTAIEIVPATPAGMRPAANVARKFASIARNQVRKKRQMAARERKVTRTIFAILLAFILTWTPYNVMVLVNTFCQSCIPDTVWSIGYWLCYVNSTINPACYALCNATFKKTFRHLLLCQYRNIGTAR
Sequence of Voltage-gated potassium channel subunit beta-2 (Rattus norvegicus) (P62483 whole entry, looked up): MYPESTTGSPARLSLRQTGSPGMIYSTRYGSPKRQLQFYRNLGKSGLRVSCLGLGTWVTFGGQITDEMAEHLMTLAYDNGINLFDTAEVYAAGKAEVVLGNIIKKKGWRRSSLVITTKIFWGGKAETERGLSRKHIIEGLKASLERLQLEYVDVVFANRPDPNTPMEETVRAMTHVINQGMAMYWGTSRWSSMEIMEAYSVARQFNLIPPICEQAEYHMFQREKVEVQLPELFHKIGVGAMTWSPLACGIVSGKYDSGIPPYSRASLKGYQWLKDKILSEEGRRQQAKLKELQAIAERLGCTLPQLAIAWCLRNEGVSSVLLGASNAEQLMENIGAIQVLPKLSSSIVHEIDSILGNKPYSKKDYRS

On to `CCN(CC)S(=O)(=O)N1CCC(C(=O)NCC2COc3ccccc3O2)CC1` (centres undefined), for which the cell count in experiment [1] is 616. Also, the inhibition (usually the change of the read-out against control, counted positive when it falls) in experiment [1] is 17% (inactive); in experiment [3], -27.8% (inactive); in experiment [7] it was -4.12% (inactive); in experiment [8], 1.83% (inactive). Further, the inhibition of aggregation in experiment [2] was -12.4% (inactive). In addition, the values for the nuclei count in experiment [2] and in experiment [3] were 88.5% and 115%, respectively. The fluorescence slope in experiment [4] was -0.494 (inactive); in experiment [6] it was 0.00755 (inactive). The NADPH fluorescence slope in experiment [5] was 2.9e-05 (inactive).
For `CCC1CCCCN1S(=O)(=O)c1ccc(C(=O)Nc2nnc(-c3cccs3)o2)cc1` (centres undefined), the cell count in experiment [1] turned out to be 404. The inhibition is 5.3% (inactive) in experiment [1], -211% (inactive) in experiment [3], 10.8% (inactive) in experiment [7] and 16.6% (inactive) in experiment [8]. Also, in experiment [2], the inhibition of aggregation was 8.5% (inactive). The nuclei count was determined as 97% in experiment [2] and 111% in experiment [3]. Further, the values for the fluorescence slope in experiment [4] and in experiment [6] were -0.486 (inactive) and 0.0055 (inactive), respectively. In experiment [5], the NADPH fluorescence slope was -0.000271 (inactive).
As to `COc1ccccc1N1CCN(CCCNC(=O)Nc2ccccc2)CC1`, the cell count in experiment [1] was 377. The inhibition in experiment [1] was 8.7% (inactive); in experiment [3] it was -129% (inactive); in experiment [7] it was 15.3% (inactive); in experiment [8], 23.9% (inactive). In addition, in experiment [2], the inhibition of aggregation is 8.2% (inactive). In addition, the nuclei count turned out to be 96.1% in experiment [2] and 106% in experiment [3]. For the same molecule, the fluorescence slope in experiment [4] is -0.449 (inactive); in experiment [6], 0.00541 (inactive). Also, the NADPH fluorescence slope in experiment [5] is 1.8e-05 (inactive).
`COc1ccc(OC)c(NC(=O)c2cn(C)c(=O)c3cc(OC)c(OC)cc23)c1`: in experiment [1], the cell count is 782. Moreover, the inhibition in experiment [1] was -20.3% (inactive); in experiment [3], 10.9% (inactive); in experiment [7], -16.7% (inactive); in experiment [8] it was -26.6% (inactive). Also, in experiment [2], the inhibition of aggregation was 1.3% (inactive). In addition, the figures for the nuclei count in experiment [2] and in experiment [3] were 97.7% and 119%, respectively. The fluorescence slope in experiment [4] was -0.307 (inactive); in experiment [6], 0.00686 (inactive). The NADPH fluorescence slope in experiment [5] is -1.5e-05 (inactive).
Turning to `Cc1cccc(N(CC(N)=O)S(C)(=O)=O)c1C`, the cell count in experiment [1] is 369. Also, the inhibition was -5.2% (inactive) in experiment [1], -129% (inactive) in experiment [3], 11% (inactive) in experiment [7] and 14.1% (inactive) in experiment [8]. The inhibition of aggregation in experiment [2] was 6.8% (inactive). Also, the figures for the nuclei count in experiment [2] and in experiment [3] were 100% and 122%, respectively. The fluorescence slope in experiment [4] is -0.551 (inactive); in experiment [6], 0.00412 (inactive). In addition, the NADPH fluorescence slope in experiment [5] is -0.000105 (inactive).
With `COc1ccc(OC)c(NC(=O)CSc2nc3ccccc3c(=O)n2CCNC(C)=O)c1`, in experiment [1], the cell count turned out to be 497. Further, the inhibition in experiment [1] was -4.3% (inactive); in experiment [3], -17.6% (inactive); in experiment [7], 14.7% (inactive); in experiment [8] it was 18.6% (inactive). The inhibition of aggregation in experiment [2] was 10.1% (inactive). Further, the nuclei count amounted to 111% in experiment [2] and 115% in experiment [3]. Also, the fluorescence slope in experiment [4] is -0.455 (inactive); in experiment [6], 0.00813 (inactive). Besides, the NADPH fluorescence slope in experiment [5] is 4e-05 (inactive).
Take `CC1CCN(CCC(=O)Nc2ccc(Br)cc2)CC1`: the cell count in experiment [1] is 612. The inhibition in experiment [1] was 7.4% (inactive); in experiment [3] it was 88.6% (active); in experiment [7] it was 14% (inactive); in experiment [8] it was 19.3% (inactive). Moreover, the inhibition of aggregation in experiment [2] was -13.6% (inactive). For the same molecule, the nuclei count was 99.8% in experiment [2] and 179% in experiment [3]. The fluorescence slope in experiment [4] is -0.42 (inactive); in experiment [6], 0.00434 (inactive). The NADPH fluorescence slope in experiment [5] was 2.4e-06 (inactive).
For the molecule `COc1ccccc1N1CCN(C(=O)CSc2nc(-c3ccccc3)cc(=O)[nH]2)CC1`, the cell count in experiment [1] turned out to be 284. The inhibition is -10.5% (inactive) in experiment [1], -30.1% (inactive) in experiment [3], -1.48% (inactive) in experiment [7] and 6.29% (inactive) in experiment [8]. Moreover, in experiment [2], the inhibition of aggregation was -9.2% (inactive). Besides, the nuclei count in experiment [2] was determined as 114%; in experiment [3], 124%. The fluorescence slope in experiment [4] was -0.509 (inactive); in experiment [6] it was 0.00621 (inactive). For the same molecule, in experiment [5], the NADPH fluorescence slope is 9.3e-06 (inactive).
In the case of `CCn1c(=O)n(CC(=O)Nc2cc(OC)ccc2OC)c(=O)c2ccccc21`, the cell count in experiment [1] was 696. Moreover, the inhibition in experiment [1] is -1.6% (inactive); in experiment [3], -1.5% (inactive); in experiment [7] it was 24.5% (inactive); in experiment [8] it was 23.2% (inactive). Besides, the inhibition of aggregation in experiment [2] is 17.9% (inactive). Also, the nuclei count in experiment [2] came to 63.6%; in experiment [3], 99.5%. The fluorescence slope in experiment [4] was -0.564 (inactive); in experiment [6], 0.00496 (inactive). In addition, the NADPH fluorescence slope in experiment [5] was -5.4e-05 (inactive).
As to `CCOC(=O)N1CCN(c2cc3[nH]c(=S)[nH]c3cc2F)CC1`, the cell count in experiment [1] was 792. Besides, the inhibition in experiment [1] is 0% (inactive); in experiment [3], -135% (inactive); in experiment [7], 17.8% (inactive); in experiment [8], 20.8% (inactive). Moreover, in experiment [2], the inhibition of aggregation was -5.7% (inactive). In addition, the nuclei count in experiment [2] came out at 104%; in experiment [3] it was 136%. Also, the fluorescence slope in experiment [4] was -0.525 (inactive); in experiment [6], 0.00501 (inactive). In addition, in experiment [5], the NADPH fluorescence slope is -2.4e-05 (inactive).
Turning to `c1ccc(CNC2=NCCC2)nc1`, the cell count in experiment [1] came out at 414. Besides, the inhibition was -5.7% (inactive) in experiment [1], 42.6% (inactive) in experiment [3], 1.8% (inactive) in experiment [7] and 10.1% (inactive) in experiment [8]. The inhibition of aggregation in experiment [2] is 14.2% (inactive). The nuclei count in experiment [2] came out at 65.8%; in experiment [3] it was 75.5%. In addition, the fluorescence slope was -0.586 (inactive) in experiment [4] and 0.00615 (inactive) in experiment [6]. The NADPH fluorescence slope in experiment [5] is -2.6e-05 (inactive).
On to `COC(=O)c1c(NC(=O)c2ccc(S(=O)(=O)N3CCOCC3)cc2)sc2c1CCN(C)C2`, for which the cell count in experiment [1] is 296. The inhibition in experiment [1] is -9.1% (inactive); in experiment [3], -25.5% (inactive); in experiment [7], -9.85% (inactive); in experiment [8] it was 15.9% (inactive). The inhibition of aggregation in experiment [2] is 3% (inactive). Further, the nuclei count in experiment [2] was found to be 117%; in experiment [3] it was 114%. Besides, the fluorescence slope was -0.483 (inactive) in experiment [4] and 0.0054 (inactive) in experiment [6]. The NADPH fluorescence slope in experiment [5] was -5.3e-05 (inactive).
Regarding `CCOC(=O)c1c(NC(=O)Cn2c(C)nc3ccccc32)sc2c1CCC2`, the cell count in experiment [1] stood at 459. The inhibition is -6.2% (inactive) in experiment [1], -75.4% (inactive) in experiment [3], 17.3% (inactive) in experiment [7] and 24% (inactive) in experiment [8]. For the same molecule, the inhibition of aggregation in experiment [2] was 15.3% (inactive). Besides, the nuclei count was 102% in experiment [2] and 112% in experiment [3]. Besides, the fluorescence slope in experiment [4] is -0.552 (inactive); in experiment [6], 0.00437 (inactive). Moreover, in experiment [5], the NADPH fluorescence slope is -2.4e-05 (inactive).
Consider `CCCn1c(SCC(=O)Nc2nnc(-c3ccccc3)s2)nnc1-c1ccccn1`, for which the cell count in experiment [1] was determined as 591. Besides, the inhibition in experiment [1] is -5.1% (inactive); in experiment [3] it was 7% (inactive); in experiment [7] it was -15.8% (inactive); in experiment [8], -30% (inactive). The inhibition of aggregation in experiment [2] is 14.9% (inactive). For the same molecule, the nuclei count in experiment [2] was found to be 45.4%; in experiment [3], 105%. In addition, the fluorescence slope was -0.376 (inactive) in experiment [4] and 0.00563 (inactive) in experiment [6]. Moreover, the NADPH fluorescence slope in experiment [5] was 1.2e-05 (inactive).

Source of the values: PubChem BioAssay.
